Paper PMC4017091 (Bioorganic & medicinal chemistry, 2013)
Entries after “also recorded” stand apart in the source; their conditions may differ. Blank lines part the entries; values can stand above or below the compound they belong to.

How the values were obtained:
human 5-LOX [1] = biological target: T1, human 5-LOX (Homo sapiens, UniProt P09917); test: Human 5-LOX inhibition screening UV assay; format: biochemical; settings: 50 μM compound; 100 μM linoleic acid substrate; 10 min pre-incubation
T1 sequence (P09917 1-674): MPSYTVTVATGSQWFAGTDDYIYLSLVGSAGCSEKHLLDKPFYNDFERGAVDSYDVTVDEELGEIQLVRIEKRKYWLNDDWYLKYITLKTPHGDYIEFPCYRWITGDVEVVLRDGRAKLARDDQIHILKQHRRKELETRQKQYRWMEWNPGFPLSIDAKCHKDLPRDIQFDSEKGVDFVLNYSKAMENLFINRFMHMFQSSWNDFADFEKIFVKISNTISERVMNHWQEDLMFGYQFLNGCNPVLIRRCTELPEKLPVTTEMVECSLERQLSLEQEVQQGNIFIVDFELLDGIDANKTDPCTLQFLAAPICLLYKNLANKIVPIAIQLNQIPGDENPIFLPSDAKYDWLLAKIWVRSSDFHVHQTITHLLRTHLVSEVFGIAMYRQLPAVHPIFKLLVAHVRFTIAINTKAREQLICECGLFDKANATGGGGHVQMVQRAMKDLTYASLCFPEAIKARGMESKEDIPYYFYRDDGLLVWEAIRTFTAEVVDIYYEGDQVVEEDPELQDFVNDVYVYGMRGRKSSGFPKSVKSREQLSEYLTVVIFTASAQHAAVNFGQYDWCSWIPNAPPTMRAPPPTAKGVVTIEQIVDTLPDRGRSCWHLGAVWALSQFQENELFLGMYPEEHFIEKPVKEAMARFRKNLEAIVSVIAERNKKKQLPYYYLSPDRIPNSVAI
How it was run: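 Human 5-LOX was diluted 1:4000 in 50 mM Tris pH 7.5 with 2 mM EDTA and 2 mM CaCl2, plus ATP (2 mM stock). It was pre-incubated 10 min at room temperature with test compound diluted from DMSO stock, or a DMSO-only control. Linoleic acid (20 mM ethanolic stock) was added, and HPOD conjugated diene formation was followed at 234 nm over 20 min. Residual activity was taken relative to the control. Three independent experiments; mean with SD.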

[2] = biological target: T2, COX-2 (human recombinant) (Homo sapiens, UniProt P35354); test: COX-2 inhibition screening assay; format: biochemical; settings: 50 μM compound; 2 mM arachidonic acid substrate
T2 sequence (P35354 18-604): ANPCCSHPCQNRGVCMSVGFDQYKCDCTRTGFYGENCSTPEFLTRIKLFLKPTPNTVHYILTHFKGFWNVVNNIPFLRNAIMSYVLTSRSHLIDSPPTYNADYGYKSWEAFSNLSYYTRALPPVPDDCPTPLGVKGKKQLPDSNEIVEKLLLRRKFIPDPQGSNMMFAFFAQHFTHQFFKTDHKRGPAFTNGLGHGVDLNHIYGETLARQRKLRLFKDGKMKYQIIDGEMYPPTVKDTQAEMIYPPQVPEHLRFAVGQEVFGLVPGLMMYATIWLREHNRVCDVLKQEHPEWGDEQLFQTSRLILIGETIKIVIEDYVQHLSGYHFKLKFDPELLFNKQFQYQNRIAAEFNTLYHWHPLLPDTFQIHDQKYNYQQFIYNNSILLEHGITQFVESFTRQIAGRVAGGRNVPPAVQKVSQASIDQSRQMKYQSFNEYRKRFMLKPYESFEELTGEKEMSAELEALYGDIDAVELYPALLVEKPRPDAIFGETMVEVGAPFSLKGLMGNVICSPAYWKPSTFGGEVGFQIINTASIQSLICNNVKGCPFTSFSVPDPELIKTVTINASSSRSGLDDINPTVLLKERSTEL
How it was run: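 Human recombinant COX-2 was diluted 1:1000 in 0.1 M Tris pH 8.0 with hematin. It was pre-incubated 5 min at room temperature with test compound from a 1.1 mM DMSO solution, or DMSO for the positive control. Freshly made TMPD and then arachidonic acid were added, with no arachidonic acid in negative controls. After 5 more min at room temperature, TMPD oxidation was read at 550 nm. Triplicate; mean with SD.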

[3] = tested on: soybean lipoxygenase-1 (SLO-1); settings: cited from earlier work
potato 5-lipoxygenase = settings: cited from earlier work
human 5-LOX [4] = biological target: T1, human 5-LOX; test: Michaelis-Menten enzyme kinetics of human 5-LOX versus ATP or linoleic acid; format: biochemical; settings: for type of modulation versus linoleic acid: varied linoleic acid
h-5-LOX = biological target: T3, h-5-LOX (Homo sapiens, UniProt P09917); test: h-5-LOX activity with arachidonic acid as substrate; format: biochemical; settings: 50 μM compound; 100 μM arachidonic acid
T3 sequence (P09917 1-674): T1 sequence (P09917 1-674)

[5] = linoleic acid conversion, non-essential activation model

- effect on h-5-LOX activity (in words) (human 5-LOX [1]): little inhibition
- effect on COX-2 activity (in words) [2]: little inhibition
Compound: CCCCCCCCCCCCCCCc1cccc(O)c1C(=O)O [Compound 14, Anacardic acid, reference compound]

- effect on h-5-LOX activity (in words) (human 5-LOX [1]): little inhibition
- effect on COX-2 activity (in words) [2]: little inhibition
Compound: CCCCCCCCCCc1cccc(O)c1C(=O)O [Compound 15]

- effect on h-5-LOX activity (in words) (human 5-LOX [1]): little inhibition
- effect on COX-2 activity (in words) [2]: little inhibition
Compound: CCCCCc1cccc(O)c1C(=O)O [Compound 16]

Compound: CCCCCCCCCCCCCCCc1cc(O)cc(O)c1C(=O)O [Compound 17]
- effect on h-5-LOX activity (in words) (human 5-LOX [1]): slight improvement in the inhibitory potency

Compound: CCCCCCCc1ccc(CCc2cc(O)cc(O)c2C(=O)O)cc1 [Compound 19]
- effect on soybean lipoxygenase-1 (SLO-1) [3]: allosteric inhibitor

- effect on h-5-LOX activity (in words) (human 5-LOX [1]): neither inhibition nor activation
Compound: CCCCCCCCCCCCCCOc1cccc(O)c1C(=O)O [Compound 21]
- effect on potato 5-LOX (potato 5-lipoxygenase): strong activation; also recorded: allosteric activator

Compound: CCCCCOc1ccc(COc2cccc(O)c2C(=O)[O-])cc1.[K+] [Compound 23a, potassium 2-hydroxy-6-((4-(pentyloxy)benzyl)oxy)benzoate]
- effect on h-5-LOX activity (in words) (human 5-LOX [1]): strong activation
- α (change in the affinity of substrate binding) (human 5-LOX [4]; [5]): 0.0438
- β (change in the catalytic constant) (human 5-LOX [4]; [5]): 1.76
- type of modulation versus ATP (human 5-LOX [4]; varied ATP, 100 μM linoleic acid): non-competitive activation
- type of modulation versus linoleic acid (human 5-LOX [4]; 100 μM ATP): non-essential mixed type activation
- activation of linoleic acid conversion versus compound concentration (human 5-LOX [4]; various concentrations of compound, linoleic acid substrate): concentration dependent activation
- Vmax^app (human 5-LOX [4]; versus ATP, 12.5 μM 23a, 100 μM linoleic acid): 0.3861 ± 0.0073 µM/s
- Vmax^app (human 5-LOX [4]; versus ATP, 25 μM 23a, 100 μM linoleic acid): 0.5236 ± 0.0137 µM/s
- Vmax^app (human 5-LOX [4]; versus linoleic acid, 12.5 μM 23a, 100 μM ATP): 2.39 ± 0.07 µM/s
- Vmax^app (human 5-LOX [4]; versus linoleic acid, 25 μM 23a, 100 μM ATP): 2.70 ± 0.05 µM/s
- modulation of h-5-LOX activity toward arachidonic acid (h-5-LOX): no modulation; also recorded: no effect

Compound: CCCCCCCOc1ccc(COc2cccc(O)c2C(=O)[O-])cc1.[K+] [Compound 23b, Potassium 2-((4-(heptyloxy)benzyl)oxy)-6-hydroxybenzoate]
- effect on h-5-LOX activity (in words) (human 5-LOX [1]): no or little inhibition

Compound: CCCCCCCCCOc1ccc(COc2cccc(O)c2C(=O)[O-])cc1.[K+] [Compound 23c, Potassium 2-hydroxy-6-((4-(nonyloxy)benzyl)oxy)benzoate]
- effect on h-5-LOX activity (in words) (human 5-LOX [1]): no or little inhibition

Compound: CC(C)CCCC(C)CCOc1ccc(COc2cccc(O)c2C(=O)[O-])cc1.[K+] (stereo not drawn) [Compound 23d, Potassium 2-((4-((3,7-dimethyloctyl)oxy)benzyl)oxy)-6-hydroxybenzoate]
- Ki′ (dissociation constant of inhibitor to enzyme-substrate complex) (human 5-LOX [4]; linoleic acid conversion, mixed type inhibition model): 140 µM
- type of modulation versus linoleic acid (human 5-LOX [4]; 100 μM ATP): mixed-type inhibition
- Vmax^app (human 5-LOX [4]; versus linoleic acid, 25 μM 23d): 1.84 ± 0.25 µM/s
- Vmax^app (human 5-LOX [4]; versus linoleic acid, 50 μM 23d): 1.47 ± 0.16 µM/s
- modulation of h-5-LOX activity toward arachidonic acid (h-5-LOX): no modulation; also recorded: no effect

Compound: Oc1ccccc1-c1nc2ccccc2o1 [Compound 25, 2-(benzo[d]oxazol-2-yl)phenol]
- effect on h-5-LOX activity (in words) (human 5-LOX [1]): did not inhibit; also recorded: no inhibition

- Km (human 5-LOX [4]; read-out: Km of the substrate for h-5-LOX, no modulator): 600 µM
Compound: CCCCC/C=C\C/C=C\CCCCCCCC(=O)O [linoleic acid]
